Results published in ChEMBL document CHEMBL4665630, “Synthesis and biological evaluation of anthraquinone derivatives as allosteric phosphoglycerate mutase 1 inhibitors for cancer treatment” (Eur J Med Chem, 2019).

Assays:
PC-9 = test: Antiproliferative activity against human PC-9 cells assessed as reduction in cell viability measured after 72 hrs by MTT assay; type: functional, cell-based; settings: PC-9, 72 h
Summary of the method: (§1)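 Cells grown in RPMI-1640 (H1299, PC9) or F-12K (A549) with 10% FBS and penicillin/streptomycin; 2000 H1299 or A549 or 1000 PC9 cells per well, attached 24 h, exposed to inhibitor 72 h; MTT 0.5 mg/mL for 4 h, absorbance at 570 nm; mean ± s.d., n=3.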

NCI-H1299 = test: Antiproliferative activity against human H1299 cells assessed as reduction in cell viability measured after 72 hrs by MTT assay; type: functional, cell-based; settings: NCI-H1299, 72 h; summary of the method: as §1
[1] = target: Phosphoglycerate mutase 1 (Homo sapiens, UniProt P18669); test: Inhibition of human recombinant PGAM1 by measuring decrease in OD by enzyme based assay
Summary of the method: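 C-terminal His6-tagged PGAM1, Ni-NTA purified, 4.6 nM, preincubated with inhibitor in DMSO; coupled enolase/pyruvate kinase M2/LDH system in 100 mM Tris-HCl, 100 mM KCl, 5 mM MgCl2, 1 mM ADP, 0.2 mM NADH, 4 mM 3PG; NADH loss read at 340 nm. Counter-screen without PGAM1 using 4 mM 2PG. Mean ± s.d., n=3.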

A549 = test: Antiproliferative activity against human A549 cells assessed as reduction in cell viability measured after 72 hrs by MTT assay; type: functional, cell-based; settings: A549, 72 h; summary of the method: as §1

Phosphoglycerate mutase 1, sequence (P18669 whole entry): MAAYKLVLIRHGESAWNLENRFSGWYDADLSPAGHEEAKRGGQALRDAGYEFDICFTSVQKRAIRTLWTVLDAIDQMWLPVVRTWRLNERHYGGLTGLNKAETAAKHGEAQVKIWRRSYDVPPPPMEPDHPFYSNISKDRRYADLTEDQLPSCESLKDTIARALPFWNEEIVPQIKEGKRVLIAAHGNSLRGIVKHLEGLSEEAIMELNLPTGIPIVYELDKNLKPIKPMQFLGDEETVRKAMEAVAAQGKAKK

| Structure (SMILES) | IC50 (PC-9) | IC50 (NCI-H1299) | IC50 [1] | IC50 (A549) |
| --- | --- | --- | --- | --- |
| CC1CC(C)CN(c2ccc(S(=O)(=O)Nc3cc4c(c(O)c3O)C(=O)c3ccccc3C4=O)cc2)C1 (stereo not drawn) | 11.6 µM | 10.3 µM | 2.6 µM | 9.2 µM |
| O=C1c2ccccc2C(=O)c2c1cc(NS(=O)(=O)c1ccc(Cl)s1)c(O)c2O | 16.1 µM | 17.7 µM | 0.55 µM | 12.2 µM |
| O=C1c2ccccc2C(=O)c2c1cc(NS(=O)(=O)c1ccc(N3CCCCC3)cc1)c(O)c2O | 3 µM | 10 µM | 0.33 µM | 6.3 µM |
| CC(C)(C)c1ccc(S(=O)(=O)Nc2cc3c(c(O)c2O)C(=O)c2ccccc2C3=O)cc1 | 9.5 µM | 10.2 µM | 0.49 µM | 8.1 µM |
| O=C1c2ccccc2C(=O)c2c1cc(NS(=O)(=O)C1CCCCC1)c(O)c2O |  | 21.8 µM | 1.75 µM |  |
| O=C1c2ccccc2C(=O)c2c1cc(NS(=O)(=O)c1ccc(-c3ccc(Cl)cc3)cc1)c(O)c2O | 6.6 µM | 6.3 µM | 0.14 µM | 6.8 µM |
| Cc1ccc(S(=O)(=O)Nc2cc3c(c(O)c2O)C(=O)c2ccccc2C3=O)cc1 | 15.7 µM | 7.7 µM | 0.36 µM | 25.4 µM |
| COc1ccc(S(=O)(=O)Nc2cc3c(c(O)c2O)C(=O)c2ccccc2C3=O)c(OC)c1 |  | 20 µM | 2.86 µM |  |
| O=C1c2ccccc2C(=O)c2c1cc(NS(=O)(=O)c1cccc3ccccc13)c(O)c2O | 18.1 µM | 7.7 µM | 1.29 µM | 50.5 µM |
| O=C1c2ccccc2C(=O)c2c1cc(NS(=O)(=O)c1cccc3cccnc13)c(O)c2O |  | 47.6 µM | 2.05 µM |  |
| O=C1c2ccccc2C(=O)c2c1cc(NS(=O)(=O)c1cccs1)c(O)c2O |  | 25.8 µM | 0.84 µM |  |
| CCCCS(=O)(=O)Nc1cc2c(c(O)c1O)C(=O)c1ccccc1C2=O |  | 38.8 µM | 2.05 µM |  |
